# Only some compounds are listed: those with a hit (about 2.7% of all), similar ones and a draw of the others.
# F508del corr = CFTR F508del correction in bronchial cells | CFBE cells, YFP halide quenching; stimulated with forskolin plus potentiator P3; % fluorescence drop versus neutral controls | activity (quench increase), % at 7.58 µM | 0.36% of 350,000 active | AID 720511;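 active = mean added fluorescence quench of at least 8% versus neutral control, with both replicates also reaching 8%; inconclusive = only one of the mean or replicate conditions met; inactive = mean below 8% and not both replicates reaching 8%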;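 note: cells transiently co-express mutant CFTR-F508del with the halide-sensitive YFP; corrector assay measuring rescue of mutant channel to the surface after 24 h compound exposure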
# E-selectin induc = induces E-selectin expression in human endothelial cells; HUVEC E-selectin immunofluorescence imaging; normalized: neutral wells 0, TNF-alpha wells 100; activation, % at 7.58 µM; 0.37% of 260,000 active;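 active = mean E-selectin-positive cell signal at least 10% of the positive control, reached in at least 60% of replicates, without over 20% cell loss; inconclusive = no rule given, readout overlaps actives, possibly toxicity-flagged; inactive = the rest, including those meeting only one limit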
# Target sequence (P16581 whole entry, looked up): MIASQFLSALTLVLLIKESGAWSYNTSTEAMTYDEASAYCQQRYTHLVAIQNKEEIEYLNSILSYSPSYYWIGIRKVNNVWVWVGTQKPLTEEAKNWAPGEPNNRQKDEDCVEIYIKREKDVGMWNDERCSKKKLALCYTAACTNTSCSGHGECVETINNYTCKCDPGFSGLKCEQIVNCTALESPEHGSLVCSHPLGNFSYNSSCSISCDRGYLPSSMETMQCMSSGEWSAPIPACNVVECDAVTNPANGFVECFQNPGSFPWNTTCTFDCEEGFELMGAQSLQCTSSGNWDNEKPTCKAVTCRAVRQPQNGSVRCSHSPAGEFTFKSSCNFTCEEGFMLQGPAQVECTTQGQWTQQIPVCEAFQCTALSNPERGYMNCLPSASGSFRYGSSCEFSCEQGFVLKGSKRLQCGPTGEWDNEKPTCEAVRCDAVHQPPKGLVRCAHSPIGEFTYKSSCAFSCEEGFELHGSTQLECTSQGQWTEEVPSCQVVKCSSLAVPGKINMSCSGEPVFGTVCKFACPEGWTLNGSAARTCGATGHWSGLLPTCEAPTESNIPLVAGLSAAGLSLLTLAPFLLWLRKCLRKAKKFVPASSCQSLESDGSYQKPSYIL
#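 assay system = HUVEC, human umbilical vein endothelial cells | input = 3,000 HUVEC seeded per well | medium = EGM-2 growth medium on 0.1% gelatin-coated wells | dosing = one compound dose added by pin transfer | signal = immunofluorescence imaging | read-out basis = % PE-positive cells | control set = TNF-alpha, DMSO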
# FGF22 binding = binders of recombinant human FGF22 by thermal shift; SYPRO orange fluorescence; percent of sucrose octasulfate shift, DMSO zero; activity (Tm shift, normalised), % at 9.99 µM; Q9HCT0; 1.5% of 340,000 active;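 active = mean Tm shift, scaled 0 neutral to 100 positive control, at about 1.3% or above, every replicate too, limit read from the data; inconclusive = no clear call, values can overlap the other calls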
# S100A4 inh HTS = blocks human S100A4 binding to myosin IIA peptide; inhibition, % at 10.7 µM; S100A4/TAMRA-MyoIIA peptide fluorescence polarization; 0.14% of 360,000 active;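 active = mean inhibition of at least 70% across replicates, with every replicate also reaching that level; inconclusive = mean inhibition reaches 70% but some replicates fall short; inactive = mean inhibition below 70%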
#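 Material: S100A4 monomer protein / Buffer or medium: 50 mM HEPES pH 7.2, 10 mM CaCl2, 100 mM KCl / Times: 5 min incubation before reading / Benchmarks: neutral control DMSO, positive control TFP / Reagent: labelled myosin peptide probe, 5 nM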
# HIV Env fusion = inhibitors of HIV Env-mediated cell fusion | HeLa-JRFL Env/CEM21 cell fusion, luciferase | inhibition, % at 12.3 µM | 1.1% of 360,000 active;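 active = mean replicate inhibition score of at least 50 and every replicate individually at or above 50; inconclusive = only one of the two criteria met; inactive = mean below 50 and not all replicates reaching 50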
# A number is an active result; n = inactive; u = inconclusive; x = no result shown; [ ] = dose if it differs, or a comment.
SMILES,F508del corr,E-selectin induc,FGF22 binding,S100A4 inh HTS,HIV Env fusion
COc1ccc(S(=O)(=O)N(C)C[C@@H]2OCCCC[C@@H](C)Oc3ccc(NC(=O)Nc4ccccc4)cc3C(=O)N([C@H](C)CO)C[C@H]2C)cc1,n,n,n,x,76[16.7 µM]
CC(C)NCC(=O)Nc1c2c(nc3ccccc13)CCC2,n,x,n,n,n
CCC(=O)N1CC2(C1)[C@H](c1ccccc1)[C@@H](CO)N2Cc1ccccc1OC,n,n,n,n,x
COC(=O)c1c(Sc2ccccc2)c2ccccc2n1C,n,n,n,n,n
O=C(c1ccccc1)N1CC(=O)N2[C@H](CO)[C@@H](c3ccc(C#Cc4ccccc4)cc3)[C@H]2C1,n,n,x,n,x
CO[C@@H]1CN(C)C(=O)c2ccc(NS(=O)(=O)c3ccccc3)cc2OC[C@H](C)N(Cc2cccnc2)C[C@H]1C,n,n,n,n,n
CCOc1ccc2nc(NC(=O)CSc3nc(SC)ns3)sc2c1,n,x,1.7,n,x
Cc1ccc(S(=O)(=O)N[C@H]2CC[C@@H](CCNC(=O)C3CCOCC3)O[C@H]2CO)cc1,n,n,n,n,n
OCC1OC(n2cnc3c(NCc4ccco4)ncnc32)C(O)C1O (configuration not stated),x,x,n,n,70
C[C@@H](NC(=O)C[C@@H]1CC[C@H](NC(=O)C2CCC2)[C@H](CO)O1)c1ccccc1,n,n,n,107,n
CC(=O)C1=C(C)NC2=C(C(=O)c3ccccc32)C1c1ccccc1 (configuration not stated),n,n,n,n,64
CN1CCC(N(C)C(=O)c2ccc(Cl)c(S(=O)(=O)N3CCCCC3)c2)CC1,n,x,n,n,n
COc1ccc2c3c(n(C)c2c1)[C@@H](CO)N(C(=O)CN1CCOCC1)CC31CN(C(=O)C2CC2)C1,n,n,n,x,x
COc1cc(Cn2c(-c3nonc3N)nc3ccccc32)ccc1C,x,x,x,x,60
C[C@H](CO)N1C[C@H](C)[C@H](CN(C)S(=O)(=O)c2ccccc2)Oc2ccc(NC(=O)NC3CCCCC3)cc2CC1=O,n,n,n,n,87.3
C[C@H](CO)N1C[C@H](C)[C@@H](CN(C)S(=O)(=O)c2cn(C)cn2)Oc2ccc(N(C)C)cc2C1=O,n,33.3,n,n,n
COC(=O)C[C@H]1CC[C@H]2[C@H](COc3ccc(NC(=O)c4ccccc4)cc3C(=O)N2C)O1,n,n,n,n,n
COc1ccc2[nH]cc(CCNC(=O)CS(=O)(=O)Cc3ccccc3)c2c1,n,x,n,n,n
CN1C(=O)c2cc(NC(=O)Cc3ccccc3)ccc2OC[C@@H]2O[C@H](CC(=O)NCc3ccc(Cl)cc3)CC[C@H]21,10,n,n,x,n
Cc1ccc(Oc2cccc3c2S(=O)(=O)N([C@H](C)c2ccccc2)C[C@@H](COCc2ccccc2)O3)cc1,n,u,n,n,n
CCS(=O)(=O)N1CC(=O)N2[C@H](CO)[C@@H](c3ccc(C#CCC(C)C)cc3)[C@@H]2C1,11,n,n,n,x
COc1ccc(S(=O)(=O)N(C)C[C@H]2OCCCC[C@@H](C)Oc3ccc(NC(=O)Nc4cccc5ccccc45)cc3C(=O)N([C@@H](C)CO)C[C@@H]2C)cc1,n,n,1.3,n,n
COc1cccc(S(=O)(=O)N[C@H]2C=C[C@H](CC(=O)NCc3ccc(Cl)cc3)O[C@H]2CO)c1,n,n,n,n,x
C[C@H](CO)N1C[C@H](C)[C@H](CN(C)C(=O)NC2CCCC2)Oc2ncc(C#CCN(C)C)cc2C1=O,n,n,n,n,n
COc1ccc(N2C(=O)C(CC(=O)Nc3ccccc3)N(CCc3ccc(OC)c(OC)c3)C2=O)cc1 (configuration not stated),n,x,44,n,n
COc1ccc(NC(=O)Nc2ccc3c(c2)C(=O)N([C@@H](C)CO)C[C@H](C)[C@H](CN(C)C(=O)NC(C)C)O3)cc1,n,n,n,n,n
CCOc1ccc(/C=C/C2=NNC(=O)CC2)cc1,n,n,n,n,n
COC(=O)c1cc(OC)c(OC)cc1NC(=S)Nc1cccc(C(C)=O)c1,x,x,x,x,n

# Compound activity (PubChem)
